Assay outcomes from PubChem BioAssay.
Most compounds without a hit are left out; they make up all but 2.1% or so of the library.
beta cell repl: inducers of MIN6 beta-cell proliferation, primary screen, ATP luminescence, uHTS; proliferation, % at 10 µM; MIN6 cells proliferation, ATPlite luminescence, 48 h; cells starved in 0.2% serum; 100% = growth in 10% serum; AID 2380, 2010; 0.29% of 330,000 active;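 active = compounds whose signal lies at least 3.5 SD above the mean of all wells on their plate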;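 note: 0% = DMSO-treated cells in low-serum medium and 100% = 10% serum control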
TLR4 MyD88 comp: inhibitors of TLR4-MyD88 association in cells, primary screen, cell-based, HeLa CL3-4, BLA complementation, FRET ratio. Toll-like receptor 4 (Homo sapiens) + Myeloid differentiation primary response protein …. HeLa CL3-4 TLR4/MyD88 BLA complementation. inhibition, % at 8.4 µM. 0.18% of 200,000 active. AID 861, 2007; in the data active = inhibition above about 25%;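 note: 0% = vehicle and 100% = reference inhibitor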
NOD2-RIPK2 inh: NOD2-RIPK2 binding disruptors in cells, primary screen, fluorescence, CHO cells, BLA complementation; Receptor-interacting serine/threonine-protein kinase 2 (Homo sapiens), O43353; CCF4 ratio; inhibition, % at 4.98 µM; 0.38% of 360,000 active; AID 624267, 2012; in the data active = inhibition above about 21%;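 note: 0% = vehicle only and 100% = reference blocker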
TLR9-MyD88 inh: inhibitors of TLR9-MyD88 association in cells, primary screen, cell-based, CHO, BLA complementation, fluorescence; Toll-like receptor 9 (Homo sapiens) + Myeloid differentiation primary response protein …; inhibition, % at 4.98 µM; 0.21% of 340,000 active; CCF4 FRET ratio; AID 504734, 2011;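 active = inhibition above the mean over all tested compounds plus 3 SD, cut at about 21% in these data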;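 note: 0% = DMSO only wells and 100% = clavulanate BLA inhibitor control wells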
MC4R antagonist: MC4R antagonists of cAMP signaling, primary screen, cell-based, TR-FRET, antagonist arm of biased-ligand search | 0.48% of 360,000 active | MC4R-expressing cells, MTII-stimulated cAMP, LANCE TR-FRET | inhibition, % at 6.5 µM | Melanocortin receptor 4 (Homo sapiens), P32245;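 active = inhibition above its plate's cutoff, the mean of tested wells on that plate plus 3 SD, cut at about 29% in these data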;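 note: 0% = Melanotan II alone and 100% = Melanotan II plus saturating MCL0020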
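System – human MC4R-expressing U2OS cells · Also added – Melanotan II · Dosing – one concentration, 6.5 µM nominal · Timing – 30-min compound, 1-h challenge, 1-h detection, room temperature · Measured by – Eu-cAMP/anti-cAMP TR-FRET, emission 671 nm · Replicates – singlicate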
MC4R barr agon: MC4R agonists recruiting beta-arrestin, primary screen, cell-based, luminescence, agonist arm of biased-ligand search | U2OS MC4R beta-arrestin complementation; percent of melanotan II response, DMSO zero | activation, % at 8.9 µM | 0.98% of 360,000 active | AID 540308, 2011;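 active = activation above a per-plate cutoff, the mean activation of sample wells on that plate plus 3 SD, cut at about 8% in these data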
* hit, by the source's call; . = no result given.

SMILES	beta cell repl	TLR4 MyD88 comp	NOD2-RIPK2 inh	TLR9-MyD88 inh	MC4R antagonist	MC4R barr agon
O=C(Nc1ccccc1)c1sc(Cl)nc1-c1ccccc1	0	5	1	-14	17	-1
CCC(=O)Nc1ccc(Cl)c(NC(=S)NC(=O)c2cc3ccccc3o2)c1	-4	-4	-5	3	-7	8.2*
CC(C)[C@@H]1CC[C@@H](C)C[C@H]1OC(=O)C[n+]1cc(-c2ccc(Cl)cc2)n2c1CCCCC2	-4	.	-15	-5	4	59*
COc1cc(NC(=O)c2cccc(C)c2)ccc1NC(=O)c1cc2ccccc2o1	-3	.	1	-2	8	11*
O=C(NCCc1ccccc1)c1nccc2ccccc12	1	.	-6	-4	4	-1
N#CCC(=O)N/N=C/c1cn(Cc2ccc(Cl)c(Cl)c2)c2ccccc12	-3	.	-5	8	-8	20*
Cc1cc(Br)cc(Br)c1OCC(=O)NNC(=O)CCC(=O)NCc1ccccc1	-4	.	-3	5	12	1
Cc1ccc(NC(=O)COC(=O)c2ccc(-n3nc(C)cc3C)cc2)c(F)c1	-2	.	8	-4	-7	8.6*
COc1ccc(/C=N/Nc2nc(C)c([N+](=O)[O-])c(N(C)c3ccccc3)n2)cc1OC	4	-2	-7	-8	2	20*
COc1cc(-c2cc(C(=O)Nc3ccccc3N3CCOCC3)c3ccccc3n2)cc(OC)c1OC	-3	6	4	-5	6	1
OC(CNCC1CCCO1)Cn1c2ccc(Cl)cc2c2cc(Cl)ccc21 (centres undefined)	-6	-4	8	-8	-7	8.9*
c1ccc(CCNc2ccnc3cc4ccccc4cc23)cc1	.	10	2	-8	-11	17*
COC(=O)C1=C(C)N(Cc2ccccc2)C(=NCc2ccccc2)N[C@H]1c1cccc(C(F)(F)F)c1	-6	.	14	-1	3	16*
O=C(CCl)N(c1ccccc1)c1ccccc1	.	-9	6	7	16	2
COc1ccc(S(=O)(=O)N2CCN(C(=O)C3CC(=O)N(c4ccccc4F)C3)CC2)cc1OC (centres undefined)	.	.	-2	6	5	-2
Cc1cc(C)c2c(N)c(C(=O)Nc3ccccc3Cl)sc2n1	-1	.	5	.	4	8.4*
O=C1/C(=C\c2ccco2)SC(=S)N1c1ccccc1	2	-15	2	10	-2	4
Cc1c(S(=O)(=O)NC2CCCCC2)c(=O)n(C)c(=O)n1C	-3	.	-11	-1	-1	-2
O=C1C2C3C=CC(CO)(O3)C2C(=O)N1c1ccccc1-c1ccccc1 (centres undefined)	-5	2	81*	5	-3	-3
COc1ccc(Cl)cc1C(=O)OCC(=O)NC(=O)c1cccn1C	-3	-3	-13	-4	5	1
Cc1cc(-c2nnc(SCC(=O)Nc3nc(-c4ccc(Cl)cc4)cs3)o2)no1	2	.	7	0	11	-2
CC(C)(C)OC(=O)N1CCC(NC(=O)c2[nH]cnc2C(=O)Nc2ccccc2)CC1	-4	.	-23	6	3	8.5*
CCc1ccc(C2CC(c3ccc(Cl)cc3)n3nc(N)nc3N2)cc1 (centres undefined)	4	-8	-1	2	-2	5
COc1ccc(C(c2c(O)ccc3ccccc23)N2CCOCC2)c(OC)c1 (centres undefined)	-6	-6	48*	1	5	-4
CC(=O)Nc1cc(-c2cccc(C(=O)NCCO)c2)cn2c(-c3ccc(F)cc3)cnc12	.	.	-6	.	23	3
